Measured values from different studies.
Effect on: cell growth or viability

Structure (SMILES)	cell line	method	time	IC50
Cc1cc(Oc2ccc(NC(=O)c3cnn(-c4ccc(Cl)cc4)c3C(F)(F)F)cc2F)c2nncn2n1	L02	MTT	–	> 50 µM
COCCCOc1ccnc(COc2ccc(NC(=O)Nc3cccc(C(F)(F)F)c3)cc2)c1C	L02	MTT	72 h	> 100 µM
CCN1C(=O)N(c2c(F)c(OC)cc(OC)c2F)Cc2cnc3[nH]c(CN4CCOCC4)cc3c21	Li-7	ATP luminescence	96 h	0.054 µM
Cc1c(OCC(F)(F)F)ccnc1COc1ccc(NC(=O)Nc2cccc(C(F)(F)F)c2)cc1	L02	MTT	72 h	> 100 µM
CC[C@]1(O)C[C@H]2CN(CCc3c([nH]c4ccccc34)[C@@](C(=O)OC)(c3cc4c(cc3OC)N(C=O)[C@H]3[C@@](O)(C(=O)OC)[C@H](OC(C)=O)[C@]5(CC)C=CCN6CC[C@]43[C@@H]65)C2)C1	NALM-6	MTT	48 h	0.00087 µM
O=c1[nH]cc(F)c(=O)[nH]1	human Lymphocyte	–	72 h	18 µM
CC(=O)c1cccc(/N=N/c2cc(/C=C/C(=O)O)ccc2O)c1	PANC-1	MTT	–	> 50 µM
CC[C@@H](C)[C@H](N)C(=O)N1Cc2ccccc2C1	OCI-AML2	ATP luminescence	–	0.3 µM
COc1ccnc(COc2ccc(NC(=O)Nc3ccc(Cl)cc3)cc2)c1OC	L02	MTT	72 h	> 100 µM
Clc1ccnc2c1ccc1c(Cl)ccnc12	L02	MTT	48 h	> 50 µM
COCCCOc1ccnc(COc2ccc(NC(=O)Nc3cc(F)cc(F)c3)cc2)c1C	L02	MTT	72 h	> 100 µM
Cc1ccc2c(Cl)cc(Cl)c(O)c2n1	L02	MTT	48 h	> 100 µM
CCOc1cc(OCC)cc(C(=O)O[C@@H]2CN3Cc4c(cc5c(c4OC)OCO5)[C@@]24C=C[C@H](OC)C[C@@H]34)c1	PANC-1	WST-1	–	8.3 µM
C=CCNC1=C2C[C@@H](C)C[C@H](OC)[C@H](O)[C@@H](C)/C=C(\C)[C@H](OC(N)=O)[C@@H](OC)/C=C\C=C(/C)C(=O)NC(=CC1=O)C2=O	ARPE-19	MTT	–	1 µM
Cc1cc(Oc2ccc(NC(=O)c3sc(-c4ccccn4)nc3C)cc2F)c2nncn2n1	L02	MTT	–	> 50 µM
Nc1nc(Nc2ccc3c(c2)CC[C@@H](N2CCCC2)CC3)nn1-c1cc2c(nn1)-c1ccccc1CCC2	OCI-AML-3	trypan blue	72 h	2.9 µM
CC(C)[C@H](N)C(=O)N1CCC[C@H]1B(O)O	OCI-AML2	ATP luminescence	48 h	0.08 µM
COc1cc(-c2ncn(/C=C\C(=O)OC(C)C)n2)cc(C(F)(F)F)c1	OCI-AML-3	–	72 h	0.112 µM

Structure (SMILES)	cell line	method	time	IC50
COc1c(C)cnc(COc2ccc(NC(=O)Nc3cc(F)cc(F)c3)cc2)c1C	L02	MTT	72 h	> 100 µM
Cc1cc(Oc2ccc(NC(=O)c3sc(-c4ccc(F)cc4)nc3C)cc2)c2nncn2n1	L02	MTT	–	> 50 µM
C#CCSc1nc(Sc2nnnn2-c2ccccc2)c2nnn(Cc3ccc(OC)cc3)c2n1	OCI-AML-3	MTS	6 days	4.72 µM
Cc1cc(Oc2ccc(NC(=O)c3sc(-c4ccccc4)nc3C)cc2F)n2ncnc2n1	L02	MTT	–	> 50 µM
O=C(N/N=C/c1c(O)ccc2ccccc12)c1cc(-c2ccc3ccccc3c2)n[nH]1	WM-115	MTS	48 h	5.6 µM
Nc1ncc(-c2cnn(C3CCNCC3)c2)cc1-c1nnc(CC2CC2)o1	OCI-AML-3	trypan blue	72 h	0.479 µM
O=C(O)/C=C/c1ccc(O)cc1	PANC-1	MTT	–	> 50 µM
COCCCOc1ccnc(COc2ccc(NC(=O)Nc3ccc(Cl)c(C(F)(F)F)c3)cc2)c1C	L02	MTT	72 h	> 100 µM
Cc1ccc(S(=O)(=O)OCC(=O)Nc2ccc(C(=O)O)c(O)c2)cc1	OCI-AML2	–	–	112 µM
COc1c(C)cnc(COc2ccc(NC(=O)Nc3ccc(F)cc3)cc2)c1C	L02	MTT	72 h	> 100 µM
Oc1c(I)cc(Cl)c2cccnc12	L02	MTT	48 h	79 µM
Cc1cc(Oc2ccc(NC(=O)c3cc(-c4cccs4)no3)cc2F)n2ncnc2n1	L02	MTT	–	> 50 µM
COC1=C2C[C@@H](C)C[C@H](OC)[C@H](O)[C@@H](C)/C=C(\C)[C@H](OC(N)=O)[C@@H](OC)/C=C\C=C(/C)C(=O)NC(=CC1=O)C2=O	ARPE-19	MTT	–	0.1 µM
COc1c(C)cnc(COc2ccc(NC(=O)Nc3ccc(Cl)cc3)cc2)c1C	L02	MTT	72 h	> 100 µM
Cc1cc(Oc2ccc(NC(=O)c3sc(-c4ccccc4)nc3C)cc2F)c2nncn2n1	L02	MTT	–	> 50 µM
Oc1ccc(Nc2nc(-c3ccc(Cl)cc3)cs2)cc1	WM-115	MTS	24 h	38.9 µM
COc1cc(C2Oc3cc([C@H]4Oc5cc(O)cc(O)c5C(=O)[C@@H]4O)ccc3OC2CO)ccc1O (some centres unmarked)	RWPE-1	CCK-8	72 h	> 300 µM
